18 molecules from ChEMBL document CHEMBL1138743, “Discovery of novel heteroarylazoles that are metabotropic glutamate subtype 5 receptor antagonists with anxiolytic activity” (J Med Chem, 2004) can be followed below.

The structures appear in SMILES notation.

The target of data set [1] is Metabotropic glutamate receptor 5 (Rattus norvegicus, UniProt P31424). In words: Displacement of [3H]3-methoxy-5-(pyridin-2-ylethynyl)pyridine from glutamate 5 receptor of rat cortical membranes. Format: cell membranes, Membrane. The procedure, abridged: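 Native mGlu5 in rat cortical membranes; displacement of bound [3H]-3-methoxy-5-(pyridin-2-ylethynyl)pyridine by test compound. Ki given as geometric mean with lower and upper limits and number of replicates.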
A general note: Displacement assays read how much labelled ligand stays bound in the presence of the test substance.

Data set [2] addresses Metabotropic glutamate receptor 5 (Homo sapiens, UniProt P41594). In words: Inhibitory concentration towards human glutamate receptor 5 in calcium flux assay. Format: functional. In outline:
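Ltk cells stably expressing human recombinant mGlu5; glutamate as agonist. Cytosolic Ca2+ changes read by fura-2 fluorescence in an automated format. IC50 given as geometric mean with limits and replicate number.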
For orientation: Calcium flux is commonly read through the fluorescence of an indicator in the cells.

The nature of data set [3]: Maximum concentration in rat when administered at 10 mg/kg perorally. More on the design: dose 10 mg/kg, route oral. Format: ADME, organism-based. To be noted: in vivo, po. In outline:
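Sprague-Dawley rats dosed 10 mg/kg po (n = 3/group); maximum plasma concentration recorded.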

Data set [4] deals with Rattus norvegicus. In words: In vivo receptor occupancy was determined in rats administered intraperitoneally after 1 hr. Format: functional. To be noted: ip.
Data set [5] in a line: Bioavailability in rat. It is filed as ADME, organism-based. To be noted: in vivo. In outline:
(§1)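 Sprague-Dawley rats given 2 mg/kg iv (n = 2/group) and 10 mg/kg po (n = 3/group). Clearance, volume of distribution, half-life and oral bioavailability derived from plasma concentration profiles.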

Data set [6] in a line: Plasma level after 1 hr following 3 mg/kg dose administered intraperitoneally. Format: ADME, organism-based. Further details: dose 3 mg/kg, route intraperitoneal. To be noted: rat, ip, read-out: Plasma Level. In outline: (§2)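 Rats given 3 mg/kg ip; plasma and brain concentrations measured at 1 h after dosing.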
Data set [7] can be described thus: Plasma clearance in rat. Particulars: read-out: Clp. Format: ADME, organism-based. The procedure, abridged: as §1
In data set [8] the test system is Rattus norvegicus. The experiment in a line: In vivo receptor occupancy was determined in rats administered perorally after 2 hr. Format: functional. Particulars: po. The procedure, abridged: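 Sprague-Dawley rats dosed orally (n = 5–7/group); tail-vein radioligand given at Tmax, 2 h post-dose. Animals killed 1 min later and brain-bound tracer quantified. Occupancy ED50 from dose–response.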

Data set [9] is described as follows: Volume of distribution in rat. It is filed as ADME, organism-based. Particulars: in vivo. The procedure, abridged:
as §1

Data set [10] is described as follows: Brain level after 1 hr following 3 mg/kg dose administered intraperitoneally. Particulars: rat, ip. More on the design: dose 3 mg/kg, route intraperitoneal. Format: ADME, organism-based. The procedure, abridged:
as §2

The subject of data set [11] is Rattus norvegicus. In words: In vivo receptor occupancy was determined in rats administered perorally after 30 min. Particulars: po, 0.5 h. Format: functional.
Data set [12] in a line: Plasma level after 1 hr following 10 mg/kg dose administered intraperitoneally. It is filed as ADME, organism-based. More on the design: dose 10 mg/kg, route intraperitoneal. Particulars: rat, ip, read-out: Plasma Level. In outline: (§3)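 Rats given 10 mg/kg ip; plasma and brain concentrations measured at 1 h after dosing.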
The nature of data set [13]: Brain level after 1 hr following 10 mg/kg dose administered intraperitoneally. It is filed as ADME, organism-based. More on the design: dose 10 mg/kg, route intraperitoneal. Particulars: rat, ip. The procedure, abridged: as §3
Data set [14] relates to Rattus norvegicus. The experiment in a line: Blockage of fear-conditioning in rats determined in the fear-potentiated startle (FPS) model of anxiety administered perorally after 1 hr. It is filed as functional. To be noted: po. In outline:
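Fear-potentiated startle in Wistar rats (n = 8/group), acute oral dosing, tested 1 h after administration. Startle amplitude compared in dark versus light; ED50 for blocking fear expression.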

Data set [15] can be described thus: Half life in rat. Format: ADME. Particulars: in vivo. In outline:
as §1

Metabotropic glutamate receptor 5 (Rattus norvegicus, UniProt P31424), sequence (P31424 whole entry): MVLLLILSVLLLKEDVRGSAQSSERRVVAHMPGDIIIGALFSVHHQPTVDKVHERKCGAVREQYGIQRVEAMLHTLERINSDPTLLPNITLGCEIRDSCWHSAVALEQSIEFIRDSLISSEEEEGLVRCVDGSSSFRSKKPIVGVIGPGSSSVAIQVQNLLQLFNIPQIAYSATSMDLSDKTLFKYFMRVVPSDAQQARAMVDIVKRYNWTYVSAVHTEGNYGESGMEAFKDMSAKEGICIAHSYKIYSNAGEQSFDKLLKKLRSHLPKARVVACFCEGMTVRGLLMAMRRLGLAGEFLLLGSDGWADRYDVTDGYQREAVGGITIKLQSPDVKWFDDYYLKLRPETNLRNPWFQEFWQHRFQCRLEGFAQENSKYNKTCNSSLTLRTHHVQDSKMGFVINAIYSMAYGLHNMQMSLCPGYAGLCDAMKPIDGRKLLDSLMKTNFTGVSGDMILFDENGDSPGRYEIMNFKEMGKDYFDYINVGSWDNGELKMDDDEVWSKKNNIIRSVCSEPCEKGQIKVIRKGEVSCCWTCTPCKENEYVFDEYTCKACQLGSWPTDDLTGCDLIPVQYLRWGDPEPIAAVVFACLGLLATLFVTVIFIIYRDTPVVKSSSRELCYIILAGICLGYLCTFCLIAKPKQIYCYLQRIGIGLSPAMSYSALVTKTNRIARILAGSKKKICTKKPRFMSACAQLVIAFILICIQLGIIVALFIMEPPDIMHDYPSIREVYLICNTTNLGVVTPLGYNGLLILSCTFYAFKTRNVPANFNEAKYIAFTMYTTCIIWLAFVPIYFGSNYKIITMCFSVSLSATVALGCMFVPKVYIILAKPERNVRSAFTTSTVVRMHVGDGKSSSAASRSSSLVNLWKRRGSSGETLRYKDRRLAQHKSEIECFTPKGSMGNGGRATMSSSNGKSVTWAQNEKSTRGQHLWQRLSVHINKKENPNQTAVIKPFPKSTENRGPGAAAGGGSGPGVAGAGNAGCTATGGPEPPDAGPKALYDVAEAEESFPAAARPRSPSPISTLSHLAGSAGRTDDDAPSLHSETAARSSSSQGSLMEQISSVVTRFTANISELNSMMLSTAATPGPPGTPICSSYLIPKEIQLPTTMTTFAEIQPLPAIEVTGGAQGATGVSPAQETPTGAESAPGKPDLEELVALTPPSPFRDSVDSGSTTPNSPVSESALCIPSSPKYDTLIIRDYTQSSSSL
Metabotropic glutamate receptor 5 (Homo sapiens, UniProt P41594), sequence (P41594 whole entry): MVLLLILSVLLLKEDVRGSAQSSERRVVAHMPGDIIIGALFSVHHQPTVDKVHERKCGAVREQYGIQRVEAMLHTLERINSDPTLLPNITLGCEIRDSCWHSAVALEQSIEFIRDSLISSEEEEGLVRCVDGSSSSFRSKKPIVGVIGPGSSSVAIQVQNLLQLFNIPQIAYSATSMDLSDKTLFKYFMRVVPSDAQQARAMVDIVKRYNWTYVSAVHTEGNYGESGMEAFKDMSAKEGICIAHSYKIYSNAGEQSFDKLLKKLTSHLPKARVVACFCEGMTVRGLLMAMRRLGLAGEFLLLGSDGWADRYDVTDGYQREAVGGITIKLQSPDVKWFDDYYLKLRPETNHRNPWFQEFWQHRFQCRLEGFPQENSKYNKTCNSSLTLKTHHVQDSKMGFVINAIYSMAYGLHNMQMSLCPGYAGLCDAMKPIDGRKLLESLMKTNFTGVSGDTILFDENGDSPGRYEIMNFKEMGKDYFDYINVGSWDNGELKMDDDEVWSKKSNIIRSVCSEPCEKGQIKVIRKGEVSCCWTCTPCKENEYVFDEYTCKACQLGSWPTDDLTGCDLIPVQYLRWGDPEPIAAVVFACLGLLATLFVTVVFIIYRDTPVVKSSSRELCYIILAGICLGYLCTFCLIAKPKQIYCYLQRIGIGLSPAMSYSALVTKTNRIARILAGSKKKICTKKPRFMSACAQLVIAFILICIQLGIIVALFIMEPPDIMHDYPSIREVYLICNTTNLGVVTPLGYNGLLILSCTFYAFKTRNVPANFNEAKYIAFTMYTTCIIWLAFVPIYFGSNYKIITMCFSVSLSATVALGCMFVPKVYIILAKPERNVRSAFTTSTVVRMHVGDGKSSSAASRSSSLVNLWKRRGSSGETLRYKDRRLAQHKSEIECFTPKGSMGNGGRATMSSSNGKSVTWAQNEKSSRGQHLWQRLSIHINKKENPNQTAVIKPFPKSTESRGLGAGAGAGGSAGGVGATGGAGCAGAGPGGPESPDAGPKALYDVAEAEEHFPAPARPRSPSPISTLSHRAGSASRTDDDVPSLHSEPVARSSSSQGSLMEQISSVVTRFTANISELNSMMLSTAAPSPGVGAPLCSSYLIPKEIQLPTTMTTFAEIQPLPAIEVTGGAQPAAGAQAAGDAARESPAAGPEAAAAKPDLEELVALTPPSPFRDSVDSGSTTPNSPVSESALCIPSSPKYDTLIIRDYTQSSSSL

Take `N#Cc1cccc(-n2cnc(-c3ccccn3)c2)c1`: the Ki – broadly, the dissociation constant of the complex between target and ligand, obtained from inhibition or displacement – in data set [1] is above 0.6 µM. For the same molecule, the IC50 – broadly, the point on the concentration scale where inhibition reaches its midpoint – in data set [2] was 1.15 µM.

As to `N#Cc1cc(F)cc(-n2nnc(-c3ccccn3)n2)c1`, the concentration in data set [3] peaked (Cmax) at 2.5 µM. For the same molecule, the ED50 (usually the dose at which the effect has come halfway, by size or by number of responders) in the data set with Rattus norvegicus [4] was 1.3 mg/kg; in the data set with Rattus norvegicus [8], 3.6 mg/kg. Further, in data set [5], the bioavailability (usually dose-corrected exposure relative to a reference, in per cent) amounted to 26%. Also, affinity in [1] was put at a Ki of 0.01 µM. For the same molecule, the concentration at 1 h in [6] was found to be 2.7 µM; in data set [10], 2.4 µM. The clearance in data set [7] came to 1.01 L/h/kg. The Vd (commonly a proportionality between amount in the body and measured concentration, not a real space) in data set [9] is 1.1 L/kg. The IC50 in data set [2] worked out at 0.004 µM.

As for `N#Cc1cccc(-n2cnc(-c3ccccn3)n2)c1`, the Ki in data set [1] is above 0.6 µM. For the same molecule, in data set [2], the IC50 worked out at 0.69 µM.

The molecule `N#Cc1cccc(-n2ccc(-c3ccccn3)n2)c1` had a Ki in data set [1] of 0.53 µM. For the same molecule, the IC50 in data set [2] amounted to 0.44 µM.

On to `N#Cc1cccc(-n2nnc(-c3ccccn3)n2)c1`, for which the highest level in [3] (Cmax) was 5.8 µM. For the same molecule, the results for the ED50 with Rattus norvegicus [11], in the data set with Rattus norvegicus [4] and in the data set on Rattus norvegicus [14] were 3 mg/kg, 3 mg/kg and 5.4 mg/kg, respectively. The concentration at 1 h in data set [12] turned out to be 10.5 µM; in data set [13] it was 15.3 µM. Also, the Ki in data set [1] was found to be 0.19 µM. In addition, the clearance in data set [7] turned out to be 1.97 L/h/kg. Also, the IC50 in data set [2] came out at 0.07 µM.

Consider `N#Cc1cccc(-n2ncc(-c3ccccn3)n2)c1`, for which, in [3], the concentration peaked (Cmax) at 0.6 µM. The molecule also yielded a bioavailability in data set [5] of 3%. The Ki in data set [1] came out at 0.3 µM. Also, the half-life (usually the time in which the quantity being followed falls by half) in data set [15] was 2.5 h. In addition, the clearance in data set [7] worked out at 0.942 L/h/kg. Besides, the Vd in data set [9] turned out to be 1.1 L/kg. For the same molecule, the IC50 in [2] is 0.08 µM.

With `N#Cc1cccc(-c2nnn(-c3ccccn3)n2)c1`, the Ki in data set [1] worked out at 0.45 µM. The IC50 in [2] was 0.27 µM.

In data set [1], `N#Cc1cccc(-c2ccn(-c3ccccn3)c2)c1` registered a Ki above 0.6 µM. The IC50 in data set [2] was 4.62 µM.

As to `N#Cc1cccc(-c2cn(-c3ccccn3)nn2)c1`, in data set [1], the Ki was above 0.63 µM. Also, the IC50 in data set [2] was above 10 µM.

As to `N#Cc1cccc(-n2cc(-c3ccccn3)cn2)c1`, the peak level in [3] (Cmax) was 1.2 µM. In data set [5], this molecule came in with a bioavailability of 3%. Besides, affinity in data set [1] was put at a Ki of 0.25 µM. In data set [15], this molecule gave a half-life of 5.5 h. For the same molecule, the clearance in data set [7] is 0.582 L/h/kg. In data set [9], the Vd turned out to be 3.7 L/kg. Further, the IC50 in data set [2] came to 0.14 µM.

Molecule `N#Cc1cccc(-c2ccn(-c3ccccn3)n2)c1` displayed a Ki in data set [1] above 0.6 µM. Also, the IC50 in [2] was determined as 3.6 µM.

In turn, `N#Cc1cccc(-n2cc(-c3ccccn3)nn2)c1` displayed a Ki in data set [1] above 0.6 µM. Further, in data set [2], the IC50 was determined as 0.98 µM.

Turning to `N#Cc1cccc(-c2cnn(-c3ccccn3)c2)c1`, the Ki in data set [1] was above 0.63 µM. For the same molecule, in data set [2], the half-maximal inhibitory concentration (IC50) is 0.89 µM.

Consider `N#Cc1cccc(-c2cnn(-c3ccccn3)n2)c1`, for which, in data set [3], the peak concentration (Cmax) – broadly, the highest concentration seen after dosing – came to 2.7 µM. Also, the bioavailability in [5] was 13%. The Ki in [1] was found to be 0.2 µM. Besides, in data set [15], the half-life is 1.7 h. The clearance in [7] turned out to be 0.906 L/h/kg. In data set [9], this molecule gave a Vd of 1 L/kg. Besides, the IC50 in data set [2] was found to be 0.21 µM.

In [1], `N#Cc1cccc(-c2ncn(-c3ccccn3)n2)c1` had a Ki above 0.6 µM. The IC50 in data set [2] worked out at 6.15 µM.

Molecule `N#Cc1cccc(-n2ccc(-c3ccccn3)c2)c1` came in with a Cmax in [3] of 0.9 µM. In addition, in data set [5], the bioavailability turned out to be 4%. Besides, in data set [1], the Ki was above 0.6 µM. This molecule also gave a half-life in data set [15] of 1.7 h. In addition, the clearance in [7] came out at 1.95 L/h/kg. Moreover, the Vd in data set [9] was 3.6 L/kg. Moreover, the IC50 in data set [2] amounted to 0.19 µM.

Consider `N#Cc1cccc(-c2nc(-c3ccccn3)no2)c1`, for which the affinity in data set [1] corresponds to a Ki of 0.49 µM.

Molecule `N#Cc1cccc(-c2cn(-c3ccccn3)cn2)c1` came in with a Ki in data set [1] above 0.6 µM. In data set [2], the half-maximal inhibitory concentration (IC50) was above 10 µM.
